Data on three compounds can be found in ChEMBL document CHEMBL1255437, “Involvement of the beta subunit of RNA polymerase in resistance to streptolydigin and streptovaricin in the producer organisms Streptomyces lydicus and Streptomyces spectabilis” (2010).

For one test, the system named is Streptomyces lydicus. Description: Antimicrobial activity against Streptomyces lydicus NRRL 2433 after 5 to 7 days. Format: functional. An outline of the steps: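 Spore suspensions replica-plated with a plate replicator onto Bennet's agar plates containing a range of streptolydigin and streptovaricin concentrations. Plates incubated 5 to 7 days at 30°C. MIC scored as growth inhibition on the solid medium. Strain NRRL2433 is the streptolydigin producer.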

Test [1] concerns Streptomyces albus. Description: Antimicrobial activity against transconjugant Streptomyces albus J1074 after 5 to 7 days. Format: functional. The method, boiled down: (§1)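 MIC by agar dilution. Spore suspensions were replica plated with a plate replicator onto Bennet's agar containing a range of streptolydigin or streptovaricin concentrations, then incubated 5 to 7 days at 30°C. Recombinant S. albus strains carried pEM4T-derived plasmids introduced by conjugation from E. coli ET12567(pUB307); producer strains and host S. albus J1074 were tested the same way.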

Test [2] deals with Streptomyces albus. Nature of the test: Antimicrobial activity against transconjugant Streptomyces albus carrying pEM4T after 5 to 7 days. Format: functional. An outline of the steps:
as §1

Test [3] has as its system Streptomyces albus. Nature of the test: Antimicrobial activity against transconjugant Streptomyces albus carrying pEM4T-Abeta after 5 to 7 days. Format: functional. The method, boiled down: as §1
The test system of test [4] is Streptomyces albus. Nature of the test: Antimicrobial activity against transconjugant Streptomyces albus carrying pEM4T-Lbeta after 5 to 7 days. Format: functional. An outline of the steps:
as §1

Test [5] has as its system Streptomyces albus. Description: Antimicrobial activity against transconjugant Streptomyces albus carrying pEM4T-Lbeta' after 5 to 7 days. Format: functional. An outline of the steps:
as §1

Test [6] relates to Streptomyces albus. Nature of the test: Antimicrobial activity against transconjugant Streptomyces albus carrying pEM4T-CALbeta after 5 to 7 days. Format: functional. The method, boiled down:
as §1

The subject of test [7] is Streptomyces albus. Description: Antimicrobial activity against transconjugant Streptomyces albus carrying pEM4T-Lbeta100 with RNA polymerase beta subunit T458N mutant after 5 to 7 days. Format: functional. An outline of the steps: as §1
For test [8], the system named is Streptomyces albus. Description: Antimicrobial activity against transconjugant Streptomyces albus carrying pEM4T-Lbeta101 with RNA polymerase beta subunit L485F mutant after 5 to 7 days. Format: functional. The method, boiled down: as §1
Test [9] relates to Streptomyces albus. Nature of the test: Antimicrobial activity against transconjugant Streptomyces albus carrying pEM4T-Lbeta102 with RNA polymerase beta subunit D486E mutant after 5 to 7 days. Format: functional. The method, boiled down:
as §1

In test [10] the test system is Streptomyces albus. Description: Antimicrobial activity against transconjugant Streptomyces albus carrying pEM4T-Lbeta103 with RNA polymerase beta subunit L555V mutant after 5 to 7 days. Format: functional. An outline of the steps: as §1
Test [11] has as its system Streptomyces albus. Description: Antimicrobial activity against transconjugant Streptomyces albus carrying pEM4T-Lbeta104 with RNA polymerase beta subunit F593Y mutant after 5 to 7 days. Format: functional. An outline of the steps: as §1
For test [12], the system named is Streptomyces albus. Nature of the test: Antimicrobial activity against transconjugant Streptomyces albus carrying pEM4T-Lbeta105 with RNA polymerase beta subunit S624A mutant after 5 to 7 days. Format: functional. The method, boiled down:
as §1

For test [13], the system named is Streptomyces albus. Nature of the test: Antimicrobial activity against transconjugant Streptomyces albus carrying pEM4T-Lbeta106 with RNA polymerase beta subunit A636S mutant after 5 to 7 days. Format: functional. An outline of the steps: as §1
Test [14] has as its system Streptomyces albus. Description: Antimicrobial activity against transconjugant Streptomyces albus carrying pEM4T-Lbeta107 with RNA polymerase beta subunit L485F/D486E mutant after 5 to 7 days. Format: functional. An outline of the steps: as §1
The test system of test [15] is Streptomyces albus. Nature of the test: Antimicrobial activity against transconjugant Streptomyces albus carrying pEM4T-Lbeta108 with RNA polymerase beta subunit F593Y/M594L mutant after 5 to 7 days. Format: functional. The method, boiled down: as §1
The subject of test [16] is Streptomyces albus. Description: Antimicrobial activity against transconjugant Streptomyces albus carrying pEM4T-Abeta201 with RNA polymerase beta subunit F484L mutant after 5 to 7 days. Format: functional. The method, boiled down: as §1
The test system of test [17] is Streptomyces albus. Nature of the test: Antimicrobial activity against transconjugant Streptomyces albus carrying pEM4T-Abeta202 with RNA polymerase beta subunit E485D mutant after 5 to 7 days. Format: functional. An outline of the steps:
as §1

In test [18] the test system is Streptomyces albus. Description: Antimicrobial activity against transconjugant Streptomyces albus carrying pEM4T-Abeta203 with RNA polymerase beta subunit F484L/E485D mutant after 5 to 7 days. Format: functional. An outline of the steps:
as §1

In test [19] the test system is Streptomyces albus. Description: Antimicrobial activity against transconjugant Streptomyces albus carrying pEM4T-Sbeta102 with RNA polymerase beta subunit S475A mutant after 5 to 7 days. Format: functional. An outline of the steps:
as §1

Test [20] concerns Streptomyces albus. Nature of the test: Antimicrobial activity against transconjugant Streptomyces albus carrying pEM4T-Sbeta103 with RNA polymerase beta subunit T638K mutant after 5 to 7 days. Format: functional. The method, boiled down:
as §1

Test [21] deals with Streptomyces albus. Nature of the test: Antimicrobial activity against transconjugant Streptomyces albus carrying pEM4T-Sbeta104 with RNA polymerase beta subunit A639S mutant after 5 to 7 days. Format: functional. An outline of the steps: as §1
Test [22] concerns Streptomyces albus. Nature of the test: Antimicrobial activity against transconjugant Streptomyces albus carrying pEM4T-Sbeta105 with RNA polymerase beta subunit N474S/S475A mutant after 5 to 7 days. Format: functional. An outline of the steps: as §1
For test [23], the system named is Streptomyces albus. Nature of the test: Antimicrobial activity against transconjugant Streptomyces albus carrying pEM4T-Sbeta204 with RNA polymerase beta subunit L463I mutant after 5 to 7 days. Format: functional. An outline of the steps:
as §1

Test [24] deals with Streptomyces albus. Description: Antimicrobial activity against transconjugant Streptomyces albus carrying pEM4T-Sbeta205 with RNA polymerase beta subunit S470N mutant after 5 to 7 days. Format: functional. An outline of the steps: as §1
Test [25] concerns Streptomyces albus. Description: Antimicrobial activity against transconjugant Streptomyces albus carrying pEM4T-Sbeta206 with RNA polymerase beta subunit A471S mutant after 5 to 7 days. Format: functional. The method, boiled down: as §1
The subject of test [26] is Streptomyces albus. Description: Antimicrobial activity against transconjugant Streptomyces albus carrying pEM4T-Sbeta after 5 to 7 days. Format: functional. An outline of the steps: as §1
The subject of test [27] is Streptomyces albus. Nature of the test: Antimicrobial activity against transconjugant Streptomyces albus carrying pEM4T-Sbeta' after 5 to 7 days. Format: functional. An outline of the steps:
as §1

The subject of test [28] is Streptomyces albus. Nature of the test: Antimicrobial activity against transconjugant Streptomyces albus carrying pEM4T-CASbeta after 5 to 7 days. Format: functional. The method, boiled down: as §1
Test [29] deals with Streptomyces albus. Description: Antimicrobial activity against transconjugant Streptomyces albus carrying pEM4T-Sbeta100 with RNA polymerase beta subunit I467L mutant after 5 to 7 days. Format: functional. An outline of the steps:
as §1

Test [30] relates to Streptomyces albus. Nature of the test: Antimicrobial activity against transconjugant Streptomyces albus carrying pEM4T-Sbeta101 with RNA polymerase beta subunit N474S mutant after 5 to 7 days. Format: functional. An outline of the steps: as §1
The subject of test [31] is Streptomyces albus. Nature of the test: Antimicrobial activity against transconjugant Streptomyces albus carrying pEM4T-Abeta207 with RNA polymerase beta subunit S470N/A471S mutant after 5 to 7 days. Format: functional. An outline of the steps: as §1
For another test, the system named is Streptomyces spectabilis. Nature of the test: Antimicrobial activity against Streptomyces spectabilis NRRL 2494 after 5 to 7 days.

Converted amounts (≈) assume the structure as drawn. Some results are limits rather than exact numbers.

The term MIC denotes the least concentration at which growth counts as inhibited. Take `CNC(=O)[C@@H](C)[C@H]1C(=O)/C(=C(O)/C=C/C(C)=C/[C@@H](C)[C@H]2O[C@@]3(C)O[C@H](C=C[C@@]34CO4)[C@@H]2C)C(=O)N1[C@@H]1CC[C@H](O)[C@H](C)O1` [STREPTOLYDIGIN]: the MIC in the test on Streptomyces lydicus was above 200 µg/mL; in the test on Streptomyces albus [1], 1 µg/mL (≈ 1.66 µM); with Streptomyces albus [2] it was 1 µg/mL (≈ 1.66 µM); in the test with Streptomyces albus [3] it was 1 µg/mL (≈ 1.66 µM); with Streptomyces albus [4], 20 µg/mL (≈ 33.3 µM); in the test with Streptomyces albus [5], 1 µg/mL (≈ 1.66 µM). For the same compound, the MIC against Streptomyces albus [6] came out at 20 µg/mL (≈ 33.3 µM); in the test on Streptomyces albus [7] it was 20 µg/mL (≈ 33.3 µM); in the test on Streptomyces albus [8], 1 µg/mL (≈ 1.66 µM); in the test with Streptomyces albus [9] it was 10 µg/mL (≈ 16.6 µM); against Streptomyces albus [10], 1 µg/mL (≈ 1.66 µM); with Streptomyces albus [11], 10 µg/mL (≈ 16.6 µM). The MIC with Streptomyces albus [12] was 20 µg/mL (≈ 33.3 µM); in the test with Streptomyces albus [13], 10 µg/mL (≈ 16.6 µM); in the test with Streptomyces albus [14], 1 µg/mL (≈ 1.66 µM); against Streptomyces albus [15], 1 µg/mL (≈ 1.66 µM); with Streptomyces albus [16], 6 µg/mL (≈ 9.99 µM); against Streptomyces albus [17] it was 1 µg/mL (≈ 1.66 µM). In the test with Streptomyces albus [18], it took 9 µg/mL (≈ 15 µM) to inhibit growth (MIC).

In the case of `COC(=O)[C@@H]1[C@H](O)[C@H](C)[C@H](O)[C@H](C)/C=C\C=C(/C)C(=O)Nc2c(C)c(OC(C)=O)c3c(c2O)C(=O)C(C)=C2OCOC(=C23)/C(C)=C/[C@@](C)(O)[C@H](O)[C@@H](C)[C@H]1O` [STREPTOVARICIN], the minimum inhibitory concentration (MIC) stood at 200 µg/mL (≈ 260 µM) against Streptomyces albus [19]; 200 µg/mL (≈ 260 µM) in the test on Streptomyces albus [20]; 200 µg/mL (≈ 260 µM) with Streptomyces albus [21]; 70 µg/mL (≈ 90.9 µM) in the test with Streptomyces albus [22]; 70 µg/mL (≈ 90.9 µM) in the test on Streptomyces albus [23]; 80 µg/mL (≈ 104 µM) against Streptomyces albus [24]. For the same compound, the MIC was 80 µg/mL (≈ 104 µM) with Streptomyces albus [25]; 200 µg/mL (≈ 260 µM) against Streptomyces albus [26]; 70 µg/mL (≈ 90.9 µM) against Streptomyces albus [27]; 200 µg/mL (≈ 260 µM) with Streptomyces albus [28]; 200 µg/mL (≈ 260 µM) with Streptomyces albus [29]; 200 µg/mL (≈ 260 µM) in the test on Streptomyces albus [30]. In addition, the figures for the MIC against Streptomyces albus [31] and in the test on Streptomyces spectabilis were 200 µg/mL (≈ 260 µM) and above 200 µg/mL, respectively.

For the compound `CO[C@H]1/C=C/O[C@@]2(C)Oc3c(C)c(O)c4c(O)c(c(/C=N/N5CCN(C)CC5)c(O)c4c3C2=O)NC(=O)/C(C)=C\C=C\[C@H](C)[C@H](O)[C@@H](C)[C@@H](O)[C@@H](C)[C@H](OC(C)=O)[C@@H]1C` [RIFAMPIN], the MIC in the test with Streptomyces albus [19] is 40 µg/mL (≈ 48.6 µM); in the test on Streptomyces albus [20], 20 µg/mL (≈ 24.3 µM); in the test with Streptomyces albus [21], 40 µg/mL (≈ 48.6 µM); in the test on Streptomyces albus [22], 5 µg/mL (≈ 6.08 µM); in the test on Streptomyces albus [23] it was 5 µg/mL (≈ 6.08 µM); in the test with Streptomyces albus [24], 5 µg/mL (≈ 6.08 µM). Further, the MIC in the test on Streptomyces albus [25] is 5 µg/mL (≈ 6.08 µM); in the test on Streptomyces albus [26], 40 µg/mL (≈ 48.6 µM); against Streptomyces albus [27], 5 µg/mL (≈ 6.08 µM); against Streptomyces albus [28], 40 µg/mL (≈ 48.6 µM); against Streptomyces albus [29], 40 µg/mL (≈ 48.6 µM); against Streptomyces albus [30], 5 µg/mL (≈ 6.08 µM). The MIC in the test with Streptomyces albus [31] is 40 µg/mL (≈ 48.6 µM); against Streptomyces spectabilis, above 40 µg/mL.
